The source of these data is ChEMBL document CHEMBL1152321, “Recent advances in the chemistry and biology of new generation taxoids” (J Nat Prod, 2009).

Data set [1] deals with DLD-1. Nature of the data set: Antitumor activity against human DLD1 cells expressing P-glycoprotein xenografted in SCID mouse assessed as tumor growth delay at 10 mg/kg, iv administered on day 5, 8, 11 post tumor implantation. The format is functional. The method, boiled down: (§1)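 SCID mice carrying subcutaneous Pgp+ DLD-1 human colon tumours were dosed i.v. q3d×3 on days 5, 8 and 11 after implant, in Tween/EtOH vehicle, with vehicle and untreated control groups. Growth delay was compared with controls by Cox-Mantel test. Cures were mice with no palpable tumour on day 167. Toxicity was counted as death or more than 20% body-weight loss.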
(Xenograft models place foreign cells or tissue in a host animal.)

In data set [2] the test system is DLD-1. Nature of the data set: Antitumor activity against human DLD1 cells expressing P-glycoprotein xenografted in SCID mouse assessed as no palpable tumors at 20 mg/kg, iv administered on day 5, 8, 11 post tumor implantation measured on day 167. More on the design: dose 20 mg/kg. In kind it is functional, organism-based. In outline: as §1
Data set [3] relates to DLD-1. Nature of the data set: Antitumor activity against human DLD1 cells expressing P-glycoprotein xenografted in SCID mouse assessed as tumor growth delay at 20 mg/kg, iv administered on day 5, 8, 11 post tumor implantation. The format is functional. In outline:
as §1

The nature of data set [4]: Cytotoxicity against human primary pancreatic ductal cells up to 10 uM. In kind it is cell-based.
Data set [5] concerns DLD-1. Nature of the data set: Antitumor activity against human DLD1 cells expressing P-glycoprotein xenografted in SCID mouse assessed as no palpable tumors at 10 mg/kg, iv administered on day 5, 8, 11 post tumor implantation measured on day 167. More on the design: dose 10 mg/kg. The format is functional, organism-based. The method, boiled down:
as §1

The next data set is filed under the species Mus musculus. Nature of the data set: Toxicity in SCID mouse assessed as decrease in body weight after day 15 to day 20. The format is organism-based. Also noted: scale not given: the % may be the effect or the level left. The settings on record: in vivo.
Data set [6] has as its system DLD-1. Nature of the data set: Antitumor activity against human DLD1 cells expressing P-glycoprotein xenografted in SCID mouse assessed as tumor growth delay at 40 mg/kg, iv administered on day 5, 8, 11 post tumor implantation. In kind it is functional. In outline: as §1
The nature of data set [7]: Cytotoxicity against P-glycoprotein deficient wild type human LCC-6 cells after 72 hrs. The settings on record: LCC-6, 72 h. The format is functional, cell-based.
For another data set, the system named is A2780. Nature of the data set: Resistance factor, […] harboring point mutation in beta-tubulin. In kind it is functional.
The test system of a further data set is MCF7. Nature of the data set: Resistance factor, ratio of IC50 for P-glycoprotein deficient wild type human MCF7 cells to IC50 for multidrug-resistant human NCI/ADR cells. The format is functional.
Data set [8] can be described thus: Resistance factor, ratio of IC50 for human LCC-6 cells expressing P-glycoprotein to IC50 for P-glycoprotein deficient wild type human LCC-6 cells. The format is functional. Also noted: reference not given here.

The source made the active and inactive calls. No cut-off for these calls is given here.

On to `CC(=O)O[C@@]12CO[C@@H]1C[C@H](O)[C@@]1(C)C(=O)[C@H](OC(=O)C3CC3)C3=C(C)[C@@H](OC(=O)[C@H](O)[C@H](C=C(C)C)NC(=O)OC(C)(C)C)C[C@@](O)([C@@H](OC(=O)c4ccccc4)[C@H]21)C3(C)C`, for which the Activity is 37 days with DLD-1 [1]; above 150 days in the data set with DLD-1 [3]; “Not Active” in data set [4]; 3% in the data set listed under Mus musculus; above 150 days in the data set with DLD-1 [6]. In addition, the result in the data set on DLD-1 [2] was Active. Further, in the data set on DLD-1 [5], the result was inactive.
In the case of `CCC(=O)O[C@H]1C(=O)[C@@]2(C)[C@H]([C@H](OC(=O)c3cccc(OC)c3)[C@]3(O)C[C@H](OC(=O)[C@H](O)[C@H](C=C(C)C)NC(=O)OC(C)(C)C)C(C)=C1C3(C)C)[C@]1(OC(C)=O)CO[C@@H]1C[C@@H]2O`, the IC50 in data set [7] was determined as 1 nM. Moreover, the Ratio with A2780 came to 5.1; in the data set with MCF7, 0.92; in data set [8], 0.9.

By IC50 is commonly meant the concentration at which inhibition is half-maximal.
